The list is not random: actives were taken first. Their share in the collection is about 2.1%.
FXIIa inh 1536 = inhibitors of human coagulation factor XIIa | P00748 | purified FXIIa, Boc-QGR-AMC fluorogenic substrate, 2 h | inhibition, % at 5 µM | 220,000 compounds, 0.3% hits | AID 800; in the data active means inhibition above about 40%;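 further: 0% = enzyme with no compound and 100% = blank without enzyme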
PGE2 EP2 inh = EP2 receptor (human) inhibition; inhibition, % at 25 µM; 260,000 compounds, 0.52% hits; C6 glioma cells expressing human EP2, cAMP TR-FRET; cells stimulated with saturating PGE2; P43116;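 active means percent inhibition above 40 after rounding to a whole number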;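 further: rat C6 glioma host cells with rolipram phosphodiesterase inhibitor present; the protocol text gives 20 µM as final concentration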
thrombin 1536 = blocks human thrombin protease activity. AID 1046. 220,000 compounds, 0.26% hits. inhibition, % at 5 µM. alpha-thrombin, Boc-VPR-AMC fluorogenic substrate cleavage;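 active means inhibition at or above 40%; inactive means inhibition below 40%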;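 further: 0% = enzyme with no compound and 100% = wells without enzyme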
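System: human alpha-thrombin protein; Compound dosing: one concentration per compound, 5 µM, with 0.2% DMSO; Timing: reaction at room temperature; Technique: AMC fluorescence, 355/460 nm; Controls: enzyme without compound as high, wells lacking enzyme as low.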
hK5 inh = blocks human kallikrein 5 protease activity. Q9Y337. recombinant hK5, fluorogenic AMC substrate cleavage. inhibition, % at 5 µM. 210,000 compounds, 0.59% hits;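 active means inhibition of 40% or more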;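 further: 0% = enzyme controls without compound and 100% = no-enzyme blanks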
EP2 modulator = modulates human prostaglandin E2 receptor EP2 signaling; P43116; EP2-expressing cells, cAMP HTRF FRET, PGE2 co-stimulation; induction, % at 25 µM; 260,000 compounds, 0.83% hits; AID 940;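 active means compounds whose cAMP rise, as percent of the full-agonist control response, exceeds 60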;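 further: rat C6 glioma line stably carrying human EP2 under a CMV promoter; the protocol text gives 20 µM as final concentration; 100% = response of wells given 1 µM PGE2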
FXIa inh 1536 = factor XIa (human) inhibition. P03951. purified FXIa, Boc-Glu-Ala-Arg-AMC fluorogenic substrate. inhibition, % at 5 µM. 220,000 compounds, 0.14% hits. AID 798;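 active means inhibition of at least 40%; inactive means inhibition below 40%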;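 further: fluorescence of freed AMC excited at 355 nm; 0% = enzyme without compound and 100% = no enzyme blank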
Target sequence (P03951 19-387 limits assumed): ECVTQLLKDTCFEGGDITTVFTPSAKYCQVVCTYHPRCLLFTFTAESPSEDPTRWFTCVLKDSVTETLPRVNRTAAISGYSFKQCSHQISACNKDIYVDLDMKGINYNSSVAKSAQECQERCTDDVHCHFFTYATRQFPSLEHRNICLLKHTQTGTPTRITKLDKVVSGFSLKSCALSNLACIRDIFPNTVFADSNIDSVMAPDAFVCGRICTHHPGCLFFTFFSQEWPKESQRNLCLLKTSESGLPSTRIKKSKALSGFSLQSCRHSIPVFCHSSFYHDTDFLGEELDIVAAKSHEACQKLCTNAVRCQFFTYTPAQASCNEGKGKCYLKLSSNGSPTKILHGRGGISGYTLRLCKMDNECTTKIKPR
Target sequence (P03951 388-625 limits assumed): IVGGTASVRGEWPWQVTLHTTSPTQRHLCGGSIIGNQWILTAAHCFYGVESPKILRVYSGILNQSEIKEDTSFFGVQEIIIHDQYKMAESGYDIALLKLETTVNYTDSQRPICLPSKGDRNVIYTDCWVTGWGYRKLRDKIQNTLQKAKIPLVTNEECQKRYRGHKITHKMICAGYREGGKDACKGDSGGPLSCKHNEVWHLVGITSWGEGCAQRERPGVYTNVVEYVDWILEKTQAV
* = called active by the depositor; nt = no result shown; ! = repeats disagree.

SMILES	FXIIa inh 1536	PGE2 EP2 inh	thrombin 1536	hK5 inh	EP2 modulator	FXIa inh 1536
CC(=O)Nc1ccc2c(c1)C(=O)c1ccccc1C2=O	-4.2	3.3	-5.8	0.9	-5.6	-8.5
O=C(CSc1nc(-c2ccco2)cc(C(F)(F)F)n1)Nc1ccccc1Cl	nt	16.3	nt	nt	-98.5	nt
O=c1[nH]c2cc3c(cc2cc1CN(CC1CCCO1)C(=S)NCc1ccco1)OCO3 (stereo unspecified)	nt	33.5	nt	nt	0.6	nt
Cc1ccc(-c2cc(N)c(=O)n(C(C)C(=O)NC3CCCCC3)n2)o1 (stereo unspecified)	nt	7.3	nt	nt	-51.2	nt
CCCc1cc(C(=O)OC)c(NC(=O)OCC)s1	17.4	0.9	0.4	-27.8	63.4*	25.0
O=C(O)c1cccc(Cn2c(Cl)c(/C=N/NC(=O)c3ccc(O)cc3)sc2=O)c1	3.0	3.3	-10.3	-2.6	61.4*	-2.1
O=C(O)c1ccccc1SCC(=O)N1CCOCC1	17.9	5.7	40.9*	28.9	-0.4	32.7
O=C(O)CC(=O)Nc1ccccc1C(=O)O	68.3*	23.2	0.6	4.6	18.2	15.2
Cc1ccc(S(=O)(=O)NCCC(c2ccc(F)cc2)c2ccco2)cc1 (stereo unspecified)	28.2	3.2	20.1	25.7	58.4	14.0
N#Cc1c2n(c3c(=O)n(Cc4ccccc4)cnc13)CCCC2	44.2*	5.0	8.8	-21.2	23.6	15.5
COCCCNC(=O)c1c(NC(=O)c2ccccc2)sc2c1CCCC2	nt	11.4	nt	nt	65.1*	nt
COc1ccc(NC(=S)Nc2ccc3nsnc3c2)cc1	8.0	41.7*	-0.2	-12.4	-95.3	4.3
Cc1cc2c(cc3c(=O)n(CC(=O)NC4CC4)nc(C)n32)o1	nt	6.2	nt	nt	-29.3	nt
Cc1c(C(N)=O)c(-c2ccccc2)nn1-c1ccccc1	2.2	6.2	-3.6	-6.1	-2.1	0.0
Cc1nc2c(c(=O)[nH]1)CCN(C(=O)c1cc(C3CC3)oc1C)C2	nt	nt	nt	nt	-1.1	nt
Cc1ccc(CSc2ncnc3c2cnn3Cc2ccccc2)cc1	3.4	2.3	-12.0	-13.3	42.8	0.9
CC(=O)N1c2ccc(-c3csc(NC(=O)/C=C/c4ccccc4)n3)cc2CC1C (stereo unspecified)	nt	23.9	nt	nt	-2.0	nt
O=C(Nc1ccc(Nc2ccc3c(c2)C(=O)c2ccccc2C3=O)c2c1C(=O)c1ccccc1C2=O)c1ccccc1	nt	44.5*	nt	nt	-14.5	nt
O=C(CNC(=S)N(Cc1ccccc1)Cc1ccccc1F)NCCc1ccccc1	40.6*	2.4	9.4	17.9	23.0	10.9
Cc1ccc(S(=O)(=O)N2CCC(C(=O)Nc3nnc(-c4ccco4)s3)CC2)cc1	-12.4	46.0*!	-3.2	-13.9	-2.6	-7.8
Cc1ccc(S(=O)(=O)NCC(=O)OCC(=O)Nc2ncc(Cl)cc2Cl)cc1	71.3*	8.1	8.3	3.9	23.9	5.7
O=C1CCCC2=C1C(O)(C(F)(F)F)C(=O)N2Cc1ccccc1 (stereo unspecified)	7.7	3.6	5.0	9.8	-4.2	5.7
CC1CCCCN1C(=O)CN1CCN(c2ncccn2)CC1 (stereo unspecified)	nt	10.7	nt	nt	-18.9	nt
O=C(NCC(c1cccnc1)N1CCN(c2ccc(F)cc2)CC1)OCc1ccccc1 (stereo unspecified)	14.1	-0.3	21.2	46.4*	-14.3	9.6
Fc1ccc2[nH]c3c(N4CCN(c5ccccc5)CC4)ncnc3c2c1	8.8	87.6*	0.3	-10.7	-43.7	-2.8
SMILES	FXIIa inh 1536	PGE2 EP2 inh	thrombin 1536	hK5 inh	EP2 modulator	FXIa inh 1536
O=C(CNC(=S)N(Cc1ccccc1)Cc1ccccc1F)NCc1ccccc1	12.0	4.9	-5.5	-3.3	20.1	-1.9
CCC(C)c1ccc(O)c(NC(=O)c2cccnc2)c1 (stereo unspecified)	19.0	14.4	0.7	-21.6	-13.8	-3.3
Cc1sc(NC(=O)c2ccco2)nc1-c1cccs1	nt	17.1	nt	nt	11.6	nt
Cc1ccc(C)c(NC(=O)/C(C#N)=C/c2cn(CC(=O)NCc3ccco3)c3ccccc23)c1	1.4	5.1	30.7	45.8*	14.6	11.8
CCOC(=O)CNC(=O)Cc1ccc(OC)cc1	42.7*	4.7	11.8	25.4	17.5	19.2
COc1ccc(/C=C/C(=O)NC(=S)Nc2ccc(S(=O)(=O)Nc3cc(OC)ncn3)cc2)cc1	8.4	63.9*	-2.2	1.7	-76.8	5.5
COc1cccc(NC(=O)C(C#N)Cc2cccs2)c1 (stereo unspecified)	nt	5.7	nt	nt	-25.5	nt
CC(Sc1nnc(-c2cc3ccccc3o2)n1-c1ccccc1)C(=O)O (stereo unspecified)	-0.9	8.6	46.6*	-15.7	9.8	-11.4
CCCCNC(=O)Cn1nc(-c2ccc(C)o2)cc(N)c1=O	nt	20.3	nt	nt	-55.7	nt
Cc1cccc2c1N(CCOc1ccc(C(C)(C)C)cc1)C(=O)C2=O	11.4	10.4	-3.1	18.4	19.5	3.7
COc1cc(NC(=O)CSc2nnc(-c3cccnc3)n2C)cc(OC)c1	nt	9.3	nt	nt	-0.2	nt
CCOC(=O)CSc1nnc(COc2ccccc2C)n1CC	nt	21.5	nt	nt	12.5	nt
COc1cc(OC)cc(-c2nnc(SCC(=O)N3c4ccccc4Sc4ccccc43)o2)c1	nt	12.9	nt	nt	61.0*	nt
CCCCSc1nc(C)nc2c1c(=O)n(C)c(=O)n2C	19.0	9.8	-1.3	-8.4	62.7*	9.8
CCOC(=O)C(C)n1nc(C)n2c(cc3sccc32)c1=O (stereo unspecified)	nt	nt	nt	nt	-9.4	nt
CSc1nc(-c2ccccc2)nc(N2CCOCC2)c1C(C)=O	35.0	4.1	49.6*	19.0	12.7	29.1
CSc1nc(Oc2ccc(Cl)cc2)c2sccc2n1	2.8	11.3	6.4	-17.0	63.6*	-10.5
Nc1nc2ccccc2n1C(=O)c1ccccc1	2.0	9.1	-7.0	-1.6	-20.8	-1.0
CCN(CC)C(=O)Cn1cc(C(=O)C(=O)NCCCn2ccnc2)c2ccccc21	8.2	13.6	94.6*	0.2	16.7	-2.6
O=c1[nH]c(=S)[nH]c2c1CN(CCCN1CCOCC1)CN2	nt	101.9*	nt	nt	-42.4	nt
Oc1ccc(Cc2nccc3cc(O)c(O)cc23)cc1O	nt	52.9*	nt	nt	-8.4	nt
COCC(=O)Nc1nc(-c2ccccc2)ns1	24.4	2.1	19.3	57.7*	-17.9	-11.3
Cc1noc(C)c1COc1ccc(C(=O)OCC(=O)NC2CCCCC2C)cc1 (stereo unspecified)	10.2	11.4	19.7	42.6*	4.0	6.4
N#Cc1c(NC(=O)CCC(=O)Nc2sc3c(c2C#N)CCCC3)sc2c1CCCC2	nt	4.6	nt	nt	-27.3	nt
COc1ccc(-c2cc(C(=O)OCC(=O)c3cccc([N+](=O)[O-])c3)c3cc(C)ccc3n2)cc1	2.6	1.8	-1.1	-13.3	21.3	7.7

Compound activity: PubChem BioAssay, several laboratories
